Laboratory results reported in ChEMBL document CHEMBL4477170, “Tricyclic Acylphloroglucinols from Hypericum lanceolatum and Regioselective Synthesis of Selancins A and B” (J Nat Prod, 2016).
The source made the active and inactive calls. The calls are words filed in the database; no cut-off is given here.

Assays:
HT-29 = assay: Cytotoxicity against human HT-29 cells assessed as cell growth inhibition at 10 uM by XTT assay; type: functional, cell-based
Outline: (§1)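 Modified XTT assay on HT-29 colon and PC-3 prostate cancer cell lines, measuring growth inhibition; isolated compounds tested up to 10 μM.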

PC-3 = assay: Cytotoxicity against human PC3 cells assessed as cell growth inhibition at 10 uM by XTT assay; type: functional, cell-based; outline: as §1

SMILES	growth inhibition (GI) (HT-29)	growth inhibition (GI) (PC-3)
CC(C)C(=O)c1c(O)c2c(c3c1OC(C)(C)C=C3)OC(C)(C)C=C2	inactive	inactive
CC[C@H](C)C(=O)c1c(O)c2c(c3c1OC(C)(C)C=C3)OC(C)(C)C=C2	inactive	inactive
CC[C@H](C)C(=O)c1c(O)c2c(c3c1OC(C)(C)C=C3)OC(C)(C)[C@H](O)C2	inactive	inactive
CC(C)C(=O)c1c(O)c2c(c3c1OC(C)(C)C(O)C3)OC(C)(C)C=C2 (stereo not drawn)	inactive	inactive
CC[C@H](C)C(=O)c1c(O)c2c(c3c1OC(C)(C)C=C3)OC(C)(C)[C@@H](O)C2=O	inactive	inactive
CC(C)=CCC/C(C)=C/COc1cc(O)c2c(c1)C(=O)c1cc(C)cc(O)c1C2=O	inactive	inactive
CC(C)C(=O)c1c(O)c2c(c3c1OC(C)(C)C=C3)OC(C)(C)[C@H](O)[C@@H]2O (relative stereo)	inactive	inactive
CC(C)C(=O)c1c(O)c2c(c3c1OC(C)(C)C=C3)OC(C)(C)[C@@H](O)C2=O	inactive	inactive
CC[C@H](C)C(=O)c1c(O)c2c(c3c1OC(C)(C)C(O)C3)OC(C)(C)C=C2 (stereo partly drawn)	inactive	inactive
